The term pKi denotes the Ki on a negative log10 scale, so that one unit is a factor of ten. A low value points to a high Ki.

The text below walks through data of ChEMBL document CHEMBL1177714, “Online fluorescence enhancement assay for the acetylcholine binding protein with parallel mass spectrometric identification” (J Med Chem, 2010).

A short description of the assay: Displacement of radioligand from AChBp by scintillation counting. The essentials:
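Lymnaea stagnalis AChBP (Ls-AChBP), expressed from baculovirus in Sf9 insect cells and purified from medium, 1.3 ng per well. Buffer (final): 1.4 mM KH2PO4, 4.3 mM Na2HPO4, 137.0 mM NaCl, 2.7 mM KCl, 20 mM Tris, 4% DMSO, 0.05% Tween 20, pH 7.4. Incubation was 60 min, then 3 h in the dark, with label-bead complexes counted. Full IC50 curves (n=3) were converted to pKi by Cheng-Prusoff.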
Take `Br.NCCCCC(=O)c1cccnc1`: the pKi came to 6.09.

For `COc1ccc(/C=C2\CCCN=C2c2cccnc2)cc1O`, the pKi is 8.46.

In turn, `Clc1ccc(/C=C2\CCCN=C2c2cccnc2)cc1` came in with a pKi of 6.87.

In the case of `COc1cc(/C=C2\CCCN=C2c2cccnc2)ccc1O`, the pKi is on record as 7.09.

On to `C(=C1/CCCN=C1c1cccnc1)/c1cc2ccccc2[nH]1`, for which the negative-log Ki (pKi) came out at 8.71.

The compound `C(=C1/CCCN=C1c1cccnc1)/c1coc2ccccc12` gave a pKi of 7.

Regarding `CC(=O)Nc1ccc(/C=C2\CCCN=C2c2cccnc2)cc1`, the pKi is 7.38.

`O=[N+]([O-])c1cccc(/C=C2\CCCN=C2c2cccnc2)c1`: the pKi turned out to be 6.29.

Compound `Oc1ccc(/C=C2\CCCN=C2c2cccnc2)cc1` had a pKi of 8.55.

`C(=C1/CCCN=C1c1cccnc1)/c1ccccc1` [3-BENZYLIDENEANABASEINE]: the pKi came to 7.13.

In the case of `CCN(CC)c1ccc(/C=C2\CCCN=C2c2cccnc2)c(O)c1`, the pKi was determined as 7.59.
